According to BindingDB's records for doi:10.1021/jm00350a002 (1982):

Biological target: T1, Cytochrome P450 2B1 (Rattus norvegicus, UniProt P00176)
T1 sequence (P00176 whole entry): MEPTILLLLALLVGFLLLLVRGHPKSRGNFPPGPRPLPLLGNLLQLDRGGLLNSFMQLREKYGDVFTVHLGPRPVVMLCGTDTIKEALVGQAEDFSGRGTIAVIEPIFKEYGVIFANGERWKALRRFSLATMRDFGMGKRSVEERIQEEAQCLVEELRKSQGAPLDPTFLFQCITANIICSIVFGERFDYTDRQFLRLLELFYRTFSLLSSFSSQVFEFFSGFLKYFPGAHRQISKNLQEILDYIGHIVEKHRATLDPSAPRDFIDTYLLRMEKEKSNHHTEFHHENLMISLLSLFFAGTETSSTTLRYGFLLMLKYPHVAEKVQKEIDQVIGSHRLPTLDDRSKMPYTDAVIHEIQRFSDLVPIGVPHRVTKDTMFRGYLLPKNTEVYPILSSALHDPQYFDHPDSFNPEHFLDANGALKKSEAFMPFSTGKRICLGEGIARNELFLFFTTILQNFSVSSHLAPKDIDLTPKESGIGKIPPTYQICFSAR
Assay: Inhibitory potency to aminopyrine N-demethylase activity (P450) in hepatic microsomes from phenobarbitone-induced rats.
Summary of the method: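 Microsomes (105000g pellet) from livers of male Wistar rats (100–150 g) given phenobarbitone ip on consecutive days. A 3.0 mL mix in 0.1 M K phosphate, pH 7.4, held aminopyrine 1.61 μmol, NADPH-generating system, semicarbazide and 5.6 mg protein, run 15 min. Formaldehyde was read by Nash/Hantzsch. Inhibitor went in DMSO or 0.07 M HCl, with solvent in controls. I50 came from seven concentrations.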

Compound: c1cncc(-c2nc3ccccc3[nH]2)c1
- IC50: 200 µM

Compound: OC(c1ccccc1)c1nc2ccccc2[nH]1 (stereo not drawn)
- IC50: 158 µM

Compound: ClCc1nc2ccccc2[nH]1
- IC50: 141 µM

Compound: CCCCC(=O)Nc1ccc2nc(C)[nH]c2c1
- IC50: 417 µM

Compound: Fc1ccc2[nH]cnc2c1
- IC50: 437 µM

Compound: NCc1nc2ccccc2[nH]1
- IC50: 457 µM

Compound: CCCCCc1nc2cc(NC(C)=O)ccc2[nH]1
- IC50: 158 µM

Compound: CCc1nc2ccc(C)cc2[nH]1
- IC50: 269 µM

Compound: Cc1cccc2[nH]cnc12
- IC50: 525 µM

Compound: Cc1nc2c(C)c(C)ccc2[nH]1
- IC50: 251 µM

Compound: Cc1nc2ccc([N+](=O)[O-])cc2[nH]1
- IC50: 219 µM

Compound: c1ccc2[nH]c(C3CC3)nc2c1
- IC50: 251 µM

Compound: CCCc1nc2cc(C)c(C)cc2[nH]1
- IC50: 110 µM

Compound: FC(F)(F)c1nc2ccccc2[nH]1
- IC50: 257 µM

Compound: O=[N+]([O-])c1cc(Cl)cc2[nH]cnc12
- IC50: 129 µM

Compound: CC(C)(C)c1nc2ccccc2[nH]1
- IC50: 302 µM

Compound: CC(=O)Nc1ccc2nc(C)[nH]c2c1
- IC50: 1260 µM

Compound: CC(C)Cc1nc2ccccc2[nH]1
- IC50: 158 µM

Compound: CCCCc1nc2ccccc2[nH]1
- IC50: 120 µM

Compound: Cc1nc2cc(Cl)ccc2[nH]1
- IC50: 151 µM

Compound: CC(=O)Nc1cc(Cl)cc2[nH]c(C)nc12
- IC50: 309 µM

Compound: CC(C)c1nc2ccccc2[nH]1
- IC50: 537 µM

Compound: Clc1ccc2[nH]cnc2c1
- IC50: 158 µM

Compound: Cc1ccc2nc(C)[nH]c2c1
- IC50: 479 µM

Compound: O=[N+]([O-])c1cccc2[nH]cnc12
- IC50: 468 µM

Compound: Cc1nc2cc(NC(=O)c3ccccc3)ccc2[nH]1
- IC50: 302 µM

Compound: O=[N+]([O-])c1ccc2[nH]cnc2c1 [5-Nitro-1H-benzoimidazole]
- IC50: 309 µM

Compound: Cc1ccc2[nH]cnc2c1 [5-methyl-1H-benzimidazole]
- IC50: 575 µM
